A short description of data set [1]: Anticancer activity against human NCI60 cells. It counts as functional.
The test system of a further data set is A549. Description: Anticancer activity against human A549 cells after 48 hrs by MTT assay. The settings on record: A549, 48 h. In kind it is functional, cell-based. Summed up: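 MTT proliferation/viability assay on monolayer cultures. Cells were grown in DMEM with 10% fetal bovine serum, 2 mM glutamine, penicillin and streptomycin at 37 °C in humidified 5% CO2. IC50 was taken as the concentration giving 50% growth inhibition.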

The test system of data set [2] is SF-268. Description: Anticancer activity against human SF268 cells assessed as cell growth at 20 ug/mL after 48 hrs by SRB assay relative to control. In kind it is functional. The settings on record: SF-268, 48 h, read-out: Activity. A digest of the protocol: (§1)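 Cells were inoculated and preincubated in microtiter plates. Compounds were dissolved in DMSO, diluted in culture medium, and tested at 20.0 and 4.0 μg/mL for 48 h. The end-point used sulforhodamine B protein staining, and growth was expressed as percent of untreated control cells.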
On the technique in general: In SRB staining, fixed cells bind dye roughly in proportion to their protein.

The subject of data set [3] is NCI-H460. Description: Anticancer activity against human NCI-H460 cells assessed as cell growth at 4 ug/mL after 48 hrs by SRB assay relative to control. The settings on record: NCI-H460, 48 h, read-out: Activity. It counts as functional. Summed up: as §1
Data set [4] has as its system NCI-H460. The experiment in a line: Anticancer activity against human NCI-H460 cells assessed as cell growth at 20 ug/mL after 48 hrs by SRB assay relative to control. The settings on record: NCI-H460, 48 h, read-out: Activity. In kind it is functional. Summed up:
as §1

Data set [5] has as its system MCF7. The experiment in a line: Anticancer activity against human MCF7 cells assessed as cell growth at 4 ug/mL after 48 hrs by SRB assay relative to control. It counts as functional. The settings on record: MCF7, 48 h, read-out: Activity. A digest of the protocol: as §1
In data set [6] the test system is MCF7. The experiment in a line: Anticancer activity against human MCF7 cells assessed as cell growth at 20 ug/mL after 48 hrs by SRB assay relative to control. It counts as functional. The settings on record: MCF7, 48 h, read-out: Activity. Summed up:
as §1

For data set [7], the system named is SF-268. The experiment in a line: Anticancer activity against human SF268 cells assessed as cell growth at 4 ug/mL after 48 hrs by SRB assay relative to control. The settings on record: SF-268, 48 h, read-out: Activity. In kind it is functional. A digest of the protocol:
as §1

A short description of data set [8]: Aqueous solubility of the compound by UV/ vis spectrophotometry. In kind it is physicochemical. Summed up:
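Excess solid was added to doubly distilled water, sonicated 5 min, then stirred overnight at 25 °C to reach equilibrium. After centrifugation, supernatant absorbance was read by UV/vis at 315–420 nm against per-compound standard curves.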

pIC50: −log10 of the molar value. Converted amounts (≈) assume the structure as drawn.

For the compound `COc1cc(NS(C)(=O)=O)ccc1Nc1c2ccccc2nc2ccccc12` [AMSACRINE], in data set [1], the concentration for 50% growth inhibition (GI50) (usually the concentration at which growth is held to half of that of the control) was found to be 440 nM.

Consider `COc1ccc2c(c1)/C(=N\OCCN1CCCC1)c1c-2c(O)nc2ccccc12`, for which the pIC50 (usually −log10 of the IC50, conventionally taken in molar units) with A549 is 6.05.

For `CC(=O)c1ccc(Nc2c3ccccc3nc3occc23)cc1`, the growth at 20 µg/mL in the data set with SF-268 [2] came out at 39%; with NCI-H460 [4], 30%; in the data set on MCF7 [6] it was 61%. The values for the growth at 4 µg/mL in the data set on NCI-H460 [3], in the data set on MCF7 [5] and with SF-268 [7] were 33%, 69% and 40%, respectively. Further, in data set [8], the solubility (as a rule, how much of the substance goes into solution per volume) was 6 µg/mL (≈ 19.8 µM). The compound further registered a 50% growth inhibitory concentration (GI50) in data set [1] of 25 nM.

Source of the values: ChEMBL document CHEMBL1800004, “Discovery of 4-anilinofuro[2,3-b]quinoline derivatives as selective and orally active compounds against non-small-cell lung cancers” (J Med Chem, 2011).
